We go through 5 compounds from ChEMBL document CHEMBL3526051 (Drug Metab Dispos, 2012).

Bounds are passed on as bounds.

One data set addresses Histone deacetylase 1 (Homo sapiens, UniProt Q13547). Kind of data set: Inhibition of HDAC1 (unknown origin) expressed in HEK293 cells using [3H]acetylated human histone H4 peptide as substrate by scintillation counting. The format is cell-based.
A further data set has as its target Histone deacetylase 2 (Homo sapiens, UniProt Q92769). Nature of the data set: Inhibition of flag-tagged HDAC2 (unknown origin) expressed in SF21 cells using [3H]acetylated human histone H4 peptide as substrate by scintillation counting.
In the next data set the target is Histone deacetylase 3 (Homo sapiens, UniProt O15379). Nature of the data set: Inhibition of HDAC3 (unknown origin) expressed in HEK293 cells using [3H]acetylated human histone H4 peptide as substrate by scintillation counting.
Histone deacetylase 3, sequence (O15379 whole entry): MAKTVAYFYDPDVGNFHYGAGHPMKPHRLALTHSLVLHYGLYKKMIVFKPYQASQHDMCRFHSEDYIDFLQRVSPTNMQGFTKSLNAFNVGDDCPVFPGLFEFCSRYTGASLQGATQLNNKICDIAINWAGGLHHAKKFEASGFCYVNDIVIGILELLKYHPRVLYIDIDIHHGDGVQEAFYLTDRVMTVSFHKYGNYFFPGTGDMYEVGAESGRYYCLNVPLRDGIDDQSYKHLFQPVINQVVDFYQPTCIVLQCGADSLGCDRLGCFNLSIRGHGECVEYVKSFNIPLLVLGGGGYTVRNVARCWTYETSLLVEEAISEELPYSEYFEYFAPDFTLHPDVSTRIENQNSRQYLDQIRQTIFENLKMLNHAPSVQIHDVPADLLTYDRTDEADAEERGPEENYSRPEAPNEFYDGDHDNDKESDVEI
The next data set deals with Histone deacetylase 4 (Homo sapiens, UniProt P56524). Kind of data set: Inhibition of HDAC4 (unknown origin) expressed in HEK293 cells using [3H]acetylated human histone H4 peptide as substrate by scintillation counting.
Histone deacetylase 4, sequence (P56524 whole entry): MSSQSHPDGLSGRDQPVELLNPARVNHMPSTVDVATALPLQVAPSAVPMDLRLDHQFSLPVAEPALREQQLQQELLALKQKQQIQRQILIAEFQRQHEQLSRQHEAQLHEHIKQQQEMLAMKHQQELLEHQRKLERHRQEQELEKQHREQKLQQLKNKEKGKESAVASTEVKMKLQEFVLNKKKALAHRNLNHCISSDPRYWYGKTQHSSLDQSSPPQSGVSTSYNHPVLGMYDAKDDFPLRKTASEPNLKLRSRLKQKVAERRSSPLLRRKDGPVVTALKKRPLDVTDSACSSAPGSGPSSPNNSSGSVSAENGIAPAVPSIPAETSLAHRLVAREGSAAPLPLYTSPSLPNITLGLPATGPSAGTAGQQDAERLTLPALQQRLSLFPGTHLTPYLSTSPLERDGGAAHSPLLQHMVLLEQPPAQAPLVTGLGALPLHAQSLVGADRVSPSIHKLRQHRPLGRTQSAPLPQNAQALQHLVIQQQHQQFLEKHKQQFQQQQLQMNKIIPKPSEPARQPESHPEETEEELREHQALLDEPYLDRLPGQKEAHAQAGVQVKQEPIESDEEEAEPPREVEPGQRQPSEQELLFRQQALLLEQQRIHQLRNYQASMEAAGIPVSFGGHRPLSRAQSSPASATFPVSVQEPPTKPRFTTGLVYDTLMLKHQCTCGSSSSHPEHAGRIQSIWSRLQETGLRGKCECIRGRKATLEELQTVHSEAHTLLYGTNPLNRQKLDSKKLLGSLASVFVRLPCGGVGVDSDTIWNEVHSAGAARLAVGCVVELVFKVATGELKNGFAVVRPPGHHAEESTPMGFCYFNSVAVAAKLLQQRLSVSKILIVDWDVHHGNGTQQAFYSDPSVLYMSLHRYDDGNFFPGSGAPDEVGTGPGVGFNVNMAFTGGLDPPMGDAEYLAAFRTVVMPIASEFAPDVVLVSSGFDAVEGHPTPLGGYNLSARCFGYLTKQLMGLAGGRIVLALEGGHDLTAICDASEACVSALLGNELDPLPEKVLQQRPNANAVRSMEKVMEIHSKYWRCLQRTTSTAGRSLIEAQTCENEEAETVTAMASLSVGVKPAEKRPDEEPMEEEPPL
For data set [1], the target named is T1, Protein deacetylase HDAC6 (Homo sapiens, UniProt Q9UBN7).
T1 sequence (Q9UBN7 whole entry): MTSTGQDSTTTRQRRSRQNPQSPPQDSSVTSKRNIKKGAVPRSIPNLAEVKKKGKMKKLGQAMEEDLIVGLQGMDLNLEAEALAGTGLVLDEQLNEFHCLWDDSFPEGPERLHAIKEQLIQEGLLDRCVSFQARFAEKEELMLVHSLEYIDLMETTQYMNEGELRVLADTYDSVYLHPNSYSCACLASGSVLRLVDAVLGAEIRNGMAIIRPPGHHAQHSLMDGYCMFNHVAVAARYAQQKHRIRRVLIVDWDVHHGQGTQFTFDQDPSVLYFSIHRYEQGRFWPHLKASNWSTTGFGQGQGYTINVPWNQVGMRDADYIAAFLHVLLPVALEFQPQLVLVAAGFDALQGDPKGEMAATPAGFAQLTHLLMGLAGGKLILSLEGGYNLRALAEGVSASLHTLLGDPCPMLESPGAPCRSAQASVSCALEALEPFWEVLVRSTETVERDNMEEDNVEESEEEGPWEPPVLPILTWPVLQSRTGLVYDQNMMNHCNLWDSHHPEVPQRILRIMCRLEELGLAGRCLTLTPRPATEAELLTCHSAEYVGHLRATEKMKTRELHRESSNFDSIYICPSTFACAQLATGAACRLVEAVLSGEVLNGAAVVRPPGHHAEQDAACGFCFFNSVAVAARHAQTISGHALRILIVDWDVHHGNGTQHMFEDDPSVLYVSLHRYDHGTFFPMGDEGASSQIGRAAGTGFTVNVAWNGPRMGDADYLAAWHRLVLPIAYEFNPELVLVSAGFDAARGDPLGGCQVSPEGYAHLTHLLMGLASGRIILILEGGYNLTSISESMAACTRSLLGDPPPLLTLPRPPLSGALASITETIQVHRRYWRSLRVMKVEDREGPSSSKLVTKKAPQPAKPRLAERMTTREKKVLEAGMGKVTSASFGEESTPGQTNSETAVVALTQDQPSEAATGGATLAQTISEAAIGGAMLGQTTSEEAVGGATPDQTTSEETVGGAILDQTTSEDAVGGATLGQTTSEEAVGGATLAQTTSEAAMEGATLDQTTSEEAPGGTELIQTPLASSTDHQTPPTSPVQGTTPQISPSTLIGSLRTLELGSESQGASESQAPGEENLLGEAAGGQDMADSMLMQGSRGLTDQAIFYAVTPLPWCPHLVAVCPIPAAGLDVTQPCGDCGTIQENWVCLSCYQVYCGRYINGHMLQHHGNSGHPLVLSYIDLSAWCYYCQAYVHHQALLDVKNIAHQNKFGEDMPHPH
Nature of the data set: Inhibition of HDAC6 (unknown origin) expressed in HEK293 cells using [3H]acetylated human histone H4 peptide as substrate by scintillation counting.

Another data set addresses T2, Histone deacetylase 8 (Homo sapiens, UniProt Q9BY41).
T2 sequence (Q9BY41 whole entry): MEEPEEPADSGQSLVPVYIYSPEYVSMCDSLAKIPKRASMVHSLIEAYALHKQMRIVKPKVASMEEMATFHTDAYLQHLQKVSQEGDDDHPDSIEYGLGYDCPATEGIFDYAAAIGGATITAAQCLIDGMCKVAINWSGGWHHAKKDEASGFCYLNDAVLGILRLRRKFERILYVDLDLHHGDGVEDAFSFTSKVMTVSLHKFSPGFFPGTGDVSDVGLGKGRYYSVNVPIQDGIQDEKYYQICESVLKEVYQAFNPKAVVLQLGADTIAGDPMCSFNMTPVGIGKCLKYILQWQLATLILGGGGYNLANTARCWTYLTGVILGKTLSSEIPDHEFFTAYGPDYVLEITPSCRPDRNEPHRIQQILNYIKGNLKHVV
Kind of data set: Inhibition of his-strep-tagged HDAC8 (unknown origin) expressed in SF9 cells using [3H]acetylated human histone H4 peptide as substrate by scintillation counting.

A further data set concerns the target CYP1A2 (Homo sapiens, UniProt P05177). Kind of data set: Activity of recombinant human CYP1A2 expressed in Escherichia coli JM109 co-expressing P450 reductase assessed as enzyme-mediated drug metabolism measured as compound remaining after 1 hr by LC-MS analysis. To be noted: read-out: Stability. It is filed as ADME. The gist of the method: (§1)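 Whole E. coli cells were diluted in PSE buffer (50 mM KH2PO4, 250 mM sucrose, 0.25 mM EDTA, pH 7.4) to 100 mg/ml wet biomass. Each suspension was mixed with DL-isocitrate and substrate stock (5 mg/ml in ACN/DMSO 19:1) in aerated caps. Incubation was at 30°C, 1100 rpm for 0.5 or 1 h. Reactions were stopped with ACN/methanol (1:1) and centrifuged, and the supernatant was analysed by LC-MS.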

The target in another data set is CYP1B1 (Homo sapiens, UniProt Q16678). Nature of the data set: Activity of recombinant human CYP1B1 expressed in Escherichia coli JM109 co-expressing P450 reductase assessed as enzyme-mediated drug metabolism measured as compound remaining after 1 hr by LC-MS analysis. The format is ADME. To be noted: read-out: Stability. The gist of the method:
as §1

In a further data set the target is CYP2A6 (Homo sapiens, UniProt P11509). Kind of data set: Activity of recombinant human CYP2A6 expressed in Escherichia coli JM109 co-expressing P450 reductase assessed as enzyme-mediated drug metabolism measured as compound remaining after 1 hr by LC-MS analysis. It is filed as ADME. To be noted: read-out: Stability. In outline: as §1
CYP2A6, sequence (P11509 whole entry): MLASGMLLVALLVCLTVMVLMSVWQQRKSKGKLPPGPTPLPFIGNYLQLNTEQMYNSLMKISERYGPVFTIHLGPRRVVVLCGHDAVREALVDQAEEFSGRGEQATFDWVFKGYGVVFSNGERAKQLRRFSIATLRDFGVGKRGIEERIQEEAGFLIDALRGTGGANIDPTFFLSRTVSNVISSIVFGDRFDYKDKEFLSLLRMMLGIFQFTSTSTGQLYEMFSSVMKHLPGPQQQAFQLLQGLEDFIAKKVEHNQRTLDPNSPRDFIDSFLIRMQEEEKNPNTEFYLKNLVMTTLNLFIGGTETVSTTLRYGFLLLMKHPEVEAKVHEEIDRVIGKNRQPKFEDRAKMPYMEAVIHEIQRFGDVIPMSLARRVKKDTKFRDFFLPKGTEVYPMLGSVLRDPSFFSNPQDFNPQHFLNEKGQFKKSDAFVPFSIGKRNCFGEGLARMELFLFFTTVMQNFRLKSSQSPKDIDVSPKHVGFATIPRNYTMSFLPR
Another data set has as its target CYP2C8 (Homo sapiens, UniProt P10632). Nature of the data set: Activity of recombinant human CYP2C8 expressed in Escherichia coli JM109 co-expressing P450 reductase assessed as enzyme-mediated drug metabolism measured as compound remaining after 1 hr by LC-MS analysis. To be noted: read-out: Stability. The format is ADME. In outline: as §1
The target of the next data set is CYP2C9 (Homo sapiens, UniProt P11712). Kind of data set: Activity of recombinant human CYP2C9 expressed in Escherichia coli JM109 co-expressing P450 reductase assessed as enzyme-mediated drug metabolism measured as compound remaining after 1 hr by LC-MS analysis. It is filed as ADME. To be noted: read-out: Stability. In outline:
as §1

Another data set deals with CYP2C18 (Homo sapiens, UniProt P33260). Nature of the data set: Activity of recombinant human CYP2C18 expressed in Escherichia coli JM109 co-expressing P450 reductase assessed as enzyme-mediated drug metabolism measured as compound remaining after 1 hr by LC-MS analysis. To be noted: read-out: Stability. It is filed as ADME. The gist of the method: as §1
A further data set deals with CYP2C19 (Homo sapiens, UniProt P33261). Kind of data set: Activity of recombinant human CYP2C19 expressed in Escherichia coli JM109 co-expressing P450 reductase assessed as enzyme-mediated drug metabolism measured as compound remaining after 1 hr by LC-MS analysis. The format is ADME. To be noted: read-out: Stability. The gist of the method:
as §1

For data set [2], the target named is T3, CYP2D6 (Homo sapiens, UniProt P10635). Kind of data set: Activity of recombinant human CYP2D6 expressed in Escherichia coli JM109 co-expressing P450 reductase assessed as enzyme-mediated drug metabolism measured as compound remaining after 1 hr by LC-MS analysis. To be noted: read-out: Stability. The format is ADME. In outline:
as §1

For the next data set, the target named is CYP2E1 (Homo sapiens, UniProt P05181). Kind of data set: Activity of recombinant human CYP2E1 expressed in Escherichia coli JM109 co-expressing P450 reductase assessed as enzyme-mediated drug metabolism measured as compound remaining after 1 hr by LC-MS analysis. The format is ADME. The following applies: read-out: Stability. The gist of the method:
as §1

Data set [3] concerns the target T4, CYP3A4 (Homo sapiens, UniProt P08684). Nature of the data set: Activity of recombinant human CYP3A4 expressed in Escherichia coli JM109 co-expressing P450 reductase assessed as enzyme-mediated drug metabolism measured as compound remaining after 1 hr by LC-MS analysis. The following applies: read-out: Stability. It is filed as ADME. In outline: as §1
In data set [4] the target is T4, CYP3A4. Kind of data set: Activity of recombinant human CYP3A4 expressed in Escherichia coli JM109 co-expressing P450 reductase assessed as enzyme-mediated drug metabolism measured as compound remaining after 1 hr by LC-MS analysis in presence of cytochrome b5. It is filed as ADME. The following applies: read-out: Stability. In outline: as §1
The target of the next data set is CYP3A5 (Homo sapiens, UniProt P20815). Nature of the data set: Activity of recombinant human CYP3A5 expressed in Escherichia coli JM109 co-expressing P450 reductase assessed as enzyme-mediated drug metabolism measured as compound remaining after 1 hr by LC-MS analysis. The format is ADME. The following applies: read-out: Stability. The gist of the method: as §1

The target in a further data set is CYP4A11 (Homo sapiens, UniProt Q02928). Kind of data set: Activity of recombinant human CYP4A11 expressed in Escherichia coli JM109 co-expressing P450 reductase assessed as enzyme-mediated drug metabolism measured as compound remaining after 1 hr by LC-MS analysis. The format is ADME. To be noted: read-out: Stability. In outline:
as §1

Data set [5] can be described thus: Drug metabolism in Escherichia coli JM109 assessed as compound remaining after 1 hr by LC-MS analysis. The format is ADME, organism-based. The following applies: read-out: Stability. In outline:
as §1

For data set [6], the target named is T4, CYP3A4. Nature of the data set: Activity of recombinant human CYP3A4 expressed in supersomes assessed as enzyme-mediated drug metabolism measured as compound remaining at 10 uM after 1 hr by LC-MS analysis. The format is ADME. To be noted: read-out: Stability. The gist of the method: (§2)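 Insect-cell Supersomes coexpressing the rh P450 and rh P450 reductase were incubated with 10 µM substrate in 185 mM HEPES pH 7.5. The mix contained 6.65 mM MgCl2, 0.5 mM NADP, 2.54 mM DL-isocitrate and isocitric dehydrogenase. The reaction was started with the NADPH-regenerating system and run 1 h at 30°C without shaking. It was extracted with 1 volume ACN, centrifuged at 21,000g, and the supernatant analysed by LC-MS.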

Data set [7] addresses T3, CYP2D6. Nature of the data set: Activity of recombinant human CYP2D6 expressed in supersomes assessed as enzyme-mediated drug metabolism measured as compound remaining at 10 uM after 1 hr by LC-MS analysis. To be noted: read-out: Stability. The format is ADME. The gist of the method:
as §2

The target in another data set is CYP2B6 (Homo sapiens, UniProt P20813). Kind of data set: Activity of recombinant human CYP2B6 expressed in Escherichia coli JM109 co-expressing P450 reductase assessed as enzyme-mediated drug metabolism measured as compound remaining after 1 hr by LC-MS analysis. It is filed as ADME. The following applies: read-out: Stability. In outline: as §1
The next data set has as its target CYP1A1 (Homo sapiens, UniProt P04798). Nature of the data set: Activity of recombinant human CYP1A1 expressed in Escherichia coli JM109 co-expressing P450 reductase assessed as enzyme-mediated drug metabolism measured as compound remaining after 1 hr by LC-MS analysis. It is filed as ADME. The following applies: read-out: Stability. The gist of the method: as §1

T4 sequence (P08684 whole entry): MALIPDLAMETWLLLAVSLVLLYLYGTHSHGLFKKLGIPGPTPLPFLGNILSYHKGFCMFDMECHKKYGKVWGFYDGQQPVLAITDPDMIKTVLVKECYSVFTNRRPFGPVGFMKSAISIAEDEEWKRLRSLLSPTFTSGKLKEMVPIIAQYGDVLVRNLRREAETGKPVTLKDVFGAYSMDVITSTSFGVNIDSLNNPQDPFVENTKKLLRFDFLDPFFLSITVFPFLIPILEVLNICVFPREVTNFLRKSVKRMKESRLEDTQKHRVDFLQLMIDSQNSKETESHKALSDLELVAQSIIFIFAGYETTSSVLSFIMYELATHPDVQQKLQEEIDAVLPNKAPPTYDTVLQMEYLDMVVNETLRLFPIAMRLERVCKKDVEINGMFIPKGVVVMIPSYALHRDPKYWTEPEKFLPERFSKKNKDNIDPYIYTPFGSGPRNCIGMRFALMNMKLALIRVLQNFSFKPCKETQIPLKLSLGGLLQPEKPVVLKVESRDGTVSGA
Histone deacetylase 1, sequence (Q13547 whole entry): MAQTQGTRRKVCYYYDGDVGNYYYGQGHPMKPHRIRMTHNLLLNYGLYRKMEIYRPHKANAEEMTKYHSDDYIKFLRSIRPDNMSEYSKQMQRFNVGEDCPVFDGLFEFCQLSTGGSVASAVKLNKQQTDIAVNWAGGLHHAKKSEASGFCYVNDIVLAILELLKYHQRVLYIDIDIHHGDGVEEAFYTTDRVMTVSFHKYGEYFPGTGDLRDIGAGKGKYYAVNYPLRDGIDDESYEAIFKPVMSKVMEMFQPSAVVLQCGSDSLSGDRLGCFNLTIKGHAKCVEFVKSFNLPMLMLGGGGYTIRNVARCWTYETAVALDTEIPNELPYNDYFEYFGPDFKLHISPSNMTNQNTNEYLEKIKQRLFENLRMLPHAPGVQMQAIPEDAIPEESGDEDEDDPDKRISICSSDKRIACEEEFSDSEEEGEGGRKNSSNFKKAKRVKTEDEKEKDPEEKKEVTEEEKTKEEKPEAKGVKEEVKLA
Histone deacetylase 2, sequence (Q92769 whole entry): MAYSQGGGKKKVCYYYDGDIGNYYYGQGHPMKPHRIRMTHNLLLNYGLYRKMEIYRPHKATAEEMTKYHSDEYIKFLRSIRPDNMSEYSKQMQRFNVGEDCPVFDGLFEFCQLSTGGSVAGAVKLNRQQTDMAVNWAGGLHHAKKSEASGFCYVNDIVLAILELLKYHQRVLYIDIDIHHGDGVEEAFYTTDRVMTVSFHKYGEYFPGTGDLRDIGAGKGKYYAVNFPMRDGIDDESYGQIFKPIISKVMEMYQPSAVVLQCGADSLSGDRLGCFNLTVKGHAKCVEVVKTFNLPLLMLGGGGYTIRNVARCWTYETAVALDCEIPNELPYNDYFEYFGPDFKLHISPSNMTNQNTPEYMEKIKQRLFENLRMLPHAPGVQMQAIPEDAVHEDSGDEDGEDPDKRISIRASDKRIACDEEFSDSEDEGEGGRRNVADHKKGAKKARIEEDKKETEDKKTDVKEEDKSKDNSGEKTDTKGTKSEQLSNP
T3 sequence (P10635 whole entry): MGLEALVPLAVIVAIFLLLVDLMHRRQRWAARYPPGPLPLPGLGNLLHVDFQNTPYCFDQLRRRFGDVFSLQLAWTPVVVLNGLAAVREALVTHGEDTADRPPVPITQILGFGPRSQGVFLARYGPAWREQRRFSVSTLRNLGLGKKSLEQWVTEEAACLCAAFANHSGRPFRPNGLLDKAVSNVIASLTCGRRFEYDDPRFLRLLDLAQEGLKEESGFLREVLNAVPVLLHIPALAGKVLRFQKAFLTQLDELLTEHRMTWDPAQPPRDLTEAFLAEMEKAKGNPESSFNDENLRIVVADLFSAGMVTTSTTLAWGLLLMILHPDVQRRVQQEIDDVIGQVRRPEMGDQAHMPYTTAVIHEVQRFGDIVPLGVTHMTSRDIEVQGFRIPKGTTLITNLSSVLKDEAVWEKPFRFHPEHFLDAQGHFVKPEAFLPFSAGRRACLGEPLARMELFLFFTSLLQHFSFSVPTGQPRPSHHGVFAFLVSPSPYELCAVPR
CYP2C8, sequence (P10632 whole entry): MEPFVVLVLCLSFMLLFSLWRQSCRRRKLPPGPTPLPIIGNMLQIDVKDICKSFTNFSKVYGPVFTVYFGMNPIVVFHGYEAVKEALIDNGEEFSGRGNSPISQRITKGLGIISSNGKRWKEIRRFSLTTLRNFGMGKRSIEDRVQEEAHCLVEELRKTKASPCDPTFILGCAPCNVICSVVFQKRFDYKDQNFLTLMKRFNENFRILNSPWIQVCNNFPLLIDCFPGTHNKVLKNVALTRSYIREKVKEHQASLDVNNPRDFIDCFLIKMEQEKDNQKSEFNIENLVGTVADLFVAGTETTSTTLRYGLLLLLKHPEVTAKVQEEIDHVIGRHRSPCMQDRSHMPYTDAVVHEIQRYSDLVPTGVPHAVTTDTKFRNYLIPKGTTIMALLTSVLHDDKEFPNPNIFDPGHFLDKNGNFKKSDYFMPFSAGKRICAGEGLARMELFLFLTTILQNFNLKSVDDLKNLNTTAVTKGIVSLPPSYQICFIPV
CYP2E1, sequence (P05181 whole entry): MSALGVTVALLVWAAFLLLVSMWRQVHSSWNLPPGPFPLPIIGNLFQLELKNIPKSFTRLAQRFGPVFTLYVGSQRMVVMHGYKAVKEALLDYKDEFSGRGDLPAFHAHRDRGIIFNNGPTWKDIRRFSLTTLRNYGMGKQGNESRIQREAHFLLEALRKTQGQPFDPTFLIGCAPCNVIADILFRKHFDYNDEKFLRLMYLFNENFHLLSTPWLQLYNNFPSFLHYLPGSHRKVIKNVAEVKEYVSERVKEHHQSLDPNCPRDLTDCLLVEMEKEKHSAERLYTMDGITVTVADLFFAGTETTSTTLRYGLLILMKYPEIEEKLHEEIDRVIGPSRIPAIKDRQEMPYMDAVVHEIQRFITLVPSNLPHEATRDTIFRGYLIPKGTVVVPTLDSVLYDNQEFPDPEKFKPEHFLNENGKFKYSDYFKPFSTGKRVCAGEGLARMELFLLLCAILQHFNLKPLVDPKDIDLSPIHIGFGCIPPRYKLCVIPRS

As a reminder, the IC50 is the concentration at which inhibition is half-maximal. In the case of `Cc1[nH]c2cc(O)ccc2c1CCNCc1ccc(/C=C/C(N)=O)cc1`, the half-maximal inhibitory concentration (IC50) on Histone deacetylase 1 turned out to be 4.6 µM; at Histone deacetylase 2 it was 27 µM; against Histone deacetylase 3, 3.3 µM; on Histone deacetylase 4, 4.6 µM; in [1], 4.9 µM; at Histone deacetylase 8 it was 6.8 µM.

As for `C[C@@]12Nc3ccccc3[C@]1(O)CCN2Cc1ccc(/C=C/C(N)=O)cc1`, the IC50 on Histone deacetylase 1 amounted to 0.97 µM; at Histone deacetylase 2, 6 µM; against Histone deacetylase 3, 0.93 µM; against Histone deacetylase 4, 1 µM; in data set [1], 1.1 µM; against Histone deacetylase 8 it was 23 µM.

As to `Cc1[nH]c2ccccc2c1CCNCc1ccc(/C=C/C(=O)NO)cc1` [PANOBINOSTAT], the remaining at 1 h on CYP1A2 came to 72%; at CYP1B1, 79%; at CYP2A6 it was 81%; on CYP2C8, 63%; on CYP2C9 it was 34%; on CYP2C18, 56%. The remaining at 1 h came to 80% on CYP2C19; 44% at CYP2D6 [2]; 50% on CYP2E1; 37% at CYP3A4 [3]; 45% at CYP3A4 [4]; 73% on CYP3A5. Besides, the remaining at 1 h on CYP4A11 stood at 59%; in [5] it was 55%; at CYP2B6 it was 62%; at CYP1A1, 61%. Further, the remaining at 1 h, 10 µM on CYP3A4 [6] and on CYP2D6 [7] was 94% in each case.

In the case of `C[C@@]12Nc3ccccc3[C@]1(O)CCN2Cc1ccc(/C=C/C(=O)NO)cc1`, the IC50 turned out to be 0.14 µM against Histone deacetylase 1; 1.5 µM against Histone deacetylase 2; 0.18 µM against Histone deacetylase 3; 0.23 µM on Histone deacetylase 4; 0.062 µM in [1]; 0.92 µM against Histone deacetylase 8.

On to `Cc1[nH]c2ccccc2c1CCNCc1ccc(/C=C/C(N)=O)cc1`, for which the IC50 against Histone deacetylase 1 was 11 µM; against Histone deacetylase 2, 29 µM; against Histone deacetylase 3, 22 µM; against Histone deacetylase 4 it was 18 µM; in data set [1], greater than 30 µM; against Histone deacetylase 8, 22 µM.
